Results from ChEMBL document CHEMBL1148823, “Inactivation of O(6)-alkylguanine-DNA alkyltransferase by folate esters of O(6)-benzyl-2'-deoxyguanosine and of O(6)-[4-(hydroxymethyl)benzyl]guanine” (J Med Chem, 2007).
Activity calls are given as the source filed them. The rule behind the calls is not given here.

Columns and labels:
Homo sapiens [1] = species: Homo sapiens; test: (§1) Inactivation of human alkyltransferase in presence of DNA
In short: (§2)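 Purified recombinant human alkyltransferase was incubated with a range of inhibitor concentrations plus 10 μg calf thymus DNA for 30 min at 37°C. The buffer was 50 mM Tris-HCl pH 7.6, 0.1 mM EDTA and 5.0 mM DTT. ED50 came from graphs of % remaining activity against inhibitor concentration. Values are means of 3–5 repeats or of two experiments.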

Homo sapiens [2] = species: Homo sapiens; test: Inactivation of human alkyltransferase in absence of DNA
In short: as §2, with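 “concentrations” for “concentrations plus 10 μg calf thymus DNA”, “The reaction” for “The”, “dithiothreitol, with 50 μg hemocyanin and no DNA.” for “DTT.”, “was read” for “came”, “plots” for “graphs”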

HT-29 = test: Induction of sensitization to BCNU-induced killing in human HT29 cells; assay type: functional, cell-based
In short: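 HT29 cells in RPMI with 10% FBS were given inhibitor for 2 h before 40 μM BCNU for 2 h. Alternatively, cells grown 48 h in folate-free RPMI got inhibitor for 8 h before 20 μM BCNU for 2 h. Inhibitor-containing medium followed for 16–18 h. Cells were replated at 250–1000 per flask and grown 8 days. Survival was scored as crystal violet-stained colonies.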

[3] = as §1; in short: as §2
A549 = test: Induction of sensitization to BCNU-induced killing in human A549 cells; assay type: functional, cell-based
In short: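 A549 cells were grown 48 h in folate-free RPMI with 10% FBS and plated at 10⁶ per flask. After 24 h they were given inhibitor at various concentrations for 8 h, then 20 μM BCNU for 2 h. Medium was replaced with inhibitor-containing medium for 16–18 h. Cells were replated at 250–1000 per flask and grown 8 days. Crystal violet-stained colonies were counted.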

KB = test: Induction of sensitization to BCNU-induced killing in human KB cells; assay type: functional, cell-based
In short: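 KB cells were grown 48 h in folate-free RPMI with 10% FBS and plated at 10⁶ per flask. After 24 h they were exposed to inhibitor at different concentrations for 8 h, then 40 μM BCNU for 2 h. Medium with inhibitor but no BCNU was given for 16–18 h. Cells were replated at 250–1000 per flask for 8 days of colony formation. Colonies were stained with crystal violet and counted.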

[4] = test system: T1, Methylated-DNA--protein-cysteine methyltransferase (Homo sapiens), P16455 [P140K]; test: Inactivation of human alkyltransferase P140K mutant
T1 sequence (whole entry): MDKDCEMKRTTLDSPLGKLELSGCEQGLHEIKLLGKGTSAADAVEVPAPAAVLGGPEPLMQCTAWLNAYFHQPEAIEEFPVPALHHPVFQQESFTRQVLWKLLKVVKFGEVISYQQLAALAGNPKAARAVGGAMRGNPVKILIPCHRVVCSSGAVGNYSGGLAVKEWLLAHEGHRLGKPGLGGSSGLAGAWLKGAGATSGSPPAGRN

Row | SMILES | ED50 (Homo sapiens [1]) [nM] | ED50 (Homo sapiens [2]) [nM] | Activity (HT-29) | EC50 [3] [nM] | Activity (A549) | Activity (KB) | ED50 [4] [nM]
1 | Nc1nc(OCc2ccccc2)c2ncn([C@H]3C[C@H](O)[C@@H](CO)O3)c2n1 | 40000 | 2000 |  |  |  |  | 
2 | Nc1nc(OCc2ccccc2)c2ncn([C@H]3C[C@H](O)[C@@H](COC(=O)CC[C@H](NC(=O)c4ccc(NCc5cnc6nc(N)[nH]c(=O)c6n5)cc4)C(=O)O)O3)c2n1 |  | 640 | Active | 3060 | Active | Active | 
3 | Nc1nc(OCc2ccccc2)c2nc[nH]c2n1 | 100 | 300 |  |  |  |  | 
4 | Nc1nc(OCc2ccccc2)c2ncn([C@H]3C[C@H](OC(=O)CC[C@H](NC(=O)c4ccc(NCc5cnc6nc(N)[nH]c(=O)c6n5)cc4)C(=O)O)[C@@H](CO)O3)c2n1 | 680 | 16 | Active |  | Active | Active | 100000
5 | Nc1nc(OCc2ccc(CO)cc2)c2nc[nH]c2n1 | 100 | 400 | Active |  |  |  | 
6 | Nc1nc(OCc2ccc(COC(=O)CC[C@H](NC(=O)c3ccc(NCc4cnc5nc(N)[nH]c(=O)c5n4)cc3)C(=O)O)cc2)c2nc[nH]c2n1 | 240 | 700 |  |  |  |  | 
